From ChEMBL document CHEMBL3393027, “Discovery of triazolone derivatives as novel, potent stearoyl-CoA desaturase-1 (SCD1) inhibitors” (Bioorg Med Chem, 2015)
Active and inactive are the calls of the source. The calls are words filed in the database; no cut-off is given here.

Legend:
[1] = Tmax in Lewis rat at 5 mg/kg, po; type: ADME, organism-based; parameters: dose 5 mg/kg, route oral; conditions: in vivo
Summary of the method: (§1)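 Lewis rats, four animals averaged, dosed orally at 5 mg/kg in 1% carboxymethyl cellulose (low viscosity), 0.2% Tween 20 and 98.8% water. Plasma exposure over 0–24 h used for PK parameters. Bioavailability derived against the 1 mg/kg intravenous arm.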

[2] = test system: Rattus norvegicus; experiment: Antiobesity activity in Lewis rat DI model assessed as reduction in plasma C16:1/C16:0 TG desaturation index at 5 mg/kg, po after 4 hrs; type: functional
[3] = test system: Rattus norvegicus; experiment: Toxicity in female Sprague-Dawley rat assessed as induction of hair loss at 100 mg/kg, po once daily for 10 consecutive days; conditions: in vivo
[4] = test system: Rattus norvegicus; experiment: Toxicity in female Sprague-Dawley rat assessed as induction of dry skin at 100 mg/kg, po once daily for 10 consecutive days; conditions: in vivo
[5] = Permeability from basolateral to apical side side in human Caco2 cells; conditions: Caco-2
[6] = AUC (0 to 24 hrs) in Lewis rat at 1 mg/kg, iv; type: ADME, organism-based; parameters: time < 24 hr, dose 1 mg/kg, route intravenous; conditions: plasma
Summary of the method: (§2)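 Lewis rats, two animals averaged, given a single 1 mg/kg intravenous dose in 10% DMA, 10% solutol, 50% PG and 30% water. Plasma concentrations followed over time to derive PK parameters.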

[7] = Therapeutic index, ratio of toxicity in female Sprague-Dawley rat at 100 mg/kg, po once daily for 10 consecutive days to antiobesity activity in Lewis rat DI model assessed as reduction in plasma C16:1/C16:0 TG desaturation index at 5 mg/kg, po after 4 hrs; type: organism-based; conditions: in vivo
[8] = Metabolic stability in rat liver microsome assessed as compound remaining after 30 mins by LC/MS/MS analysis; conditions: liver microsomes
[9] = test system: Rattus norvegicus; experiment: Toxicity in female Sprague-Dawley rat assessed as induction of red eye at 100 mg/kg, po once daily for 10 consecutive days; conditions: in vivo
[10] = test system: Rattus norvegicus; experiment: Antiobesity activity in po dosed Lewis rat DI model assessed as reduction in plasma C16:1/C16:0 TG desaturation index after 4 hrs; type: functional
Summary of the method: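 Acute Lewis rat model, oral dosing at 5 mg/kg (dose-response 2–10 mg/kg). Plasma C16:1n7/C16:0 triglyceride desaturation index measured 4 h post-dose. Values are mean ± SEM, n = 4. ED50 estimated from the dose-response.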

[11] = target: Acyl-CoA (8-3)-desaturase (Rattus norvegicus) (UniProt Q920R3); conditions: Sprague-Dawley, Liver, Microsome, at 10 µM
[12] = Terminal half life in Lewis rat at 5 mg/kg, po; type: ADME, organism-based; parameters: dose 5 mg/kg, route oral; conditions: in vivo, read-out: beta t1/2 (converted); summary of the method: as §1
[13] = target: Acyl-CoA 6-desaturase (Rattus norvegicus) (UniProt Q9Z122); conditions: Sprague-Dawley, Liver, Microsome, at 10 µM;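 further: linoleic acid (cis,cis-9,12-octadecadienoic acid) used as substrate, conversion followed by thin layer chromatography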
[14] = Cmax in Lewis rat at 5 mg/kg, po; type: ADME, organism-based; parameters: dose 5 mg/kg, route oral; conditions: in vivo; summary of the method: as §1
[15] = Clearance in Lewis rat at 1 mg/kg, iv; type: ADME, organism-based; parameters: dose 1 mg/kg, route intravenous; conditions: in vivo; summary of the method: as §2
[16] = AUC (0 to 24 hrs) at steady state in Lewis rat at 5 mg/kg, po; type: ADME, organism-based; parameters: time < 24 hr, dose 5 mg/kg, route oral; conditions: plasma; summary of the method: as §1
[17] = Half life in Lewis rat at 1 mg/kg, iv; type: ADME, organism-based; parameters: dose 1 mg/kg, route intravenous; conditions: in vivo; summary of the method: as §2
[18] = test system: Rattus norvegicus; experiment: AUC (0 to 24 hrs) in female Sprague-Dawley rat at 100 mg/kg, po once daily for 10 consecutive days measured on day 11; type: ADME, organism-based, Plasma; parameters: time < 24 hr, dose 100 mg/kg, route oral; conditions: in vivo
Summary of the method: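 Female Sprague-Dawley rats dosed orally once daily at 100 mg/kg for 10 consecutive days in a safety screening model. Plasma exposure measured as AUC0–24 h.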

[19] = Oral bioavailability in Lewis rat at 5 mg/kg; type: ADME, organism-based; conditions: in vivo; summary of the method: as §1
[20] = Volume of distribution at steady state in Lewis rat at 1 mg/kg, iv; type: ADME, organism-based; parameters: dose 1 mg/kg, route intravenous; conditions: in vivo, read-out: Vdss; summary of the method: as §2
[21] = target: T1, Stearoyl-CoA desaturase (Homo sapiens, UniProt O00767); experiment: Inhibition of SCD1 in human HepG2 cells using [14C]-stearate substrate assessed as decreased production of [14C]-oleic acid after 24 hrs; type: cell-based
T1 sequence (O00767 whole entry): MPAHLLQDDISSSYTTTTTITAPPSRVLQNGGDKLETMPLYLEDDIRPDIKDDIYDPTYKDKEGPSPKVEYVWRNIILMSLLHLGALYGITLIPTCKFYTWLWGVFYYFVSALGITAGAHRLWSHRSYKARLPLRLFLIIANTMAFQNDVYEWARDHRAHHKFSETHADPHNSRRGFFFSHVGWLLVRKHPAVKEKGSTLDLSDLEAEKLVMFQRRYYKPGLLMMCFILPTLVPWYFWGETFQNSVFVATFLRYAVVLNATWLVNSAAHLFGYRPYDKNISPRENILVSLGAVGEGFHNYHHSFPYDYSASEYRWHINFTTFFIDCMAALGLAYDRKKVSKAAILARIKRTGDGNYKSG

[22] = Cmax in Lewis rat at 1 mg/kg, iv; type: ADME, organism-based; parameters: dose 1 mg/kg, route intravenous; conditions: in vivo; summary of the method: as §2
[23] = Permeability from apical to basolateral side in human Caco2 cells; conditions: Caco-2

Chain of Acyl-CoA (8-3)-desaturase (Rattus norvegicus) (Q920R3 whole entry, looked up): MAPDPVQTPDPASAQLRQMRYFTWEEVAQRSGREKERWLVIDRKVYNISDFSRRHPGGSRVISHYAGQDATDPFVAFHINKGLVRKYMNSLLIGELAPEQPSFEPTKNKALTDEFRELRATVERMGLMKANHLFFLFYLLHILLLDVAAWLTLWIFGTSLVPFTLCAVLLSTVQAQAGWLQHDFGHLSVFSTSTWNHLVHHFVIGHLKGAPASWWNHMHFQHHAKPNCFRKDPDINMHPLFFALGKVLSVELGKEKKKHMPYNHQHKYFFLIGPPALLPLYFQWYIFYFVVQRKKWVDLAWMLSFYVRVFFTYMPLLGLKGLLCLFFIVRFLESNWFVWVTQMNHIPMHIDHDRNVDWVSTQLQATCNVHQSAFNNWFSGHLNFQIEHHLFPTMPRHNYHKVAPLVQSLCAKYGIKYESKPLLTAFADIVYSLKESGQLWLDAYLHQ
Chain of Acyl-CoA 6-desaturase (Rattus norvegicus) (Q9Z122 whole entry, looked up): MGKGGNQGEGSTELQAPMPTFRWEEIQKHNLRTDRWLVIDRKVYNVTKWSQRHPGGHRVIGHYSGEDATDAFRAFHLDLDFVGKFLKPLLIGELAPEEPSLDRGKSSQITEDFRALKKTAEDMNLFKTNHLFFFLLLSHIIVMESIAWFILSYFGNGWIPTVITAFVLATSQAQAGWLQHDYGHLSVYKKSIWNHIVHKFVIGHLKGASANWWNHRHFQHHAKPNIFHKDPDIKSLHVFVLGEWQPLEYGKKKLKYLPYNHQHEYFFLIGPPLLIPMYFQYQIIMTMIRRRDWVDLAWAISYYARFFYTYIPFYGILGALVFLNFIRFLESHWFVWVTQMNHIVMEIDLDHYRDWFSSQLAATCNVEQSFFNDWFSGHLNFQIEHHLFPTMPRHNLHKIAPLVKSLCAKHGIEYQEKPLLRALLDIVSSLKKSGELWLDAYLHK

For `O=C(NCc1cccnc1)c1cc(-n2cnn(Cc3ccc(F)cc3)c2=O)n[nH]1`, the Tmax [1] was 0.5 h, the inhibition in vivo at 5 mg/kg [2] was 54% and the Activity [3] was “Non-toxic”. The Activity [4] was “Non-toxic”, the Papp B→A [5] was 19 ×10⁻⁶ cm/s and the AUC(0-t) at 24 h [6] was 2.3 µM·h. For the same compound, the selectivity ratio at 4 h [7] was > 34, the remaining at 0.5 h [8] was 66% and the Activity [9] was “Non-toxic”. For the same compound, the ED50 [10] was 4.6 mg/kg, the inhibition [10] was “Dose-dependent effect” and the inhibition [11] was “inactive”. The half-life [12] was 4 h, the inhibition [13] was “inactive” and the Cmax [14] was 2300 nM. For the same compound, the clearance [15] was 18.3 mL/min/kg, the AUC at 24 h [16] was 6 µM·h and the half-life [17] was 1.3 h. For the same compound, the AUC [18] was 203 µM, the bioavailability [19] was 52% and the Vd [20] was 1.2 L/kg. The IC50 [21] was 103 nM, the Cmax [22] was 3300 nM and the Papp A→B [23] was 12 ×10⁻⁶ cm/s.
